# Experimental data collected from several papers.
SMILES,cell line,test,setting,measurement,result
COc1ccc(/C=C/C(=O)c2c(O)cc(OC)cc2OC)cc1,SPCA1,"cell growth or viability, MTT",,IC50,19.1 µM
N.N.[Cl][Pt][Cl],CD4,cell growth or viability,72 h,IC50,2.2 µg/mL
COc1cccc2c1C(=O)c1c(O)c3c(c(O)c1C2=O)C[C@@](O)(C(=O)CO)C[C@@H]3O[C@H]1C[C@H](N)[C@H](O)[C@H](C)O1,SPCA1,"cell growth or viability, MTT",,IC50,30 µM
COc1ccc(CCNCc2c(N)nc(N)nc2C2CC2)cc1,Vero,"cell growth or viability, SRB",,IC50,71 µM
N.N.[Cl][Pt][Cl],HL-60,"cell growth or viability, MTT",48 h,IC50,1.17 µM
COc1c(O)cc2oc3cc(O)c(CC=C(C)C)c(O)c3c(=O)c2c1CC=C(C)C,22Rv1,cell growth or viability,48 h,IC50,19.5 µM
O=C(CC(=O)c1ccccc1)c1ccccc1,HL-60,"cell growth or viability, resazurin","72 h, dark",IC50,15.5 µM
COc1cc([C@@H]2c3cc4c(cc3[C@H](O)[C@H]3COC(=O)[C@H]23)OCO4)cc(OC)c1OC,NCI-H1299,"cell growth or viability, MTT",72 h,EC50,0.003 µM
COC(=O)[C@@H](N)CCCNC(N)=N[N+](=O)[O-],RAW264.7,"NO release, inhibitor, Griess","250 µM, LPS-stimulated",inhibition,54%
COc1cccc(CCNCc2c(N)nc(N)nc2C2CC2)c1,Vero,"cell growth or viability, SRB",,IC50,7.2 µM
N.N.[Cl][Pt][Cl],SMMC-7721,"cell growth or viability, MTT",20 µM,inhibition,73.8%
COc1cc(O)c(C(=O)/C=C/c2ccccc2)c(OC)c1,SPCA1,"cell growth or viability, MTT",,IC50,31.7 µM
Nc1nc(N)c(CNCCc2ccccc2F)c(C2CC2)n1,Vero,"cell growth or viability, SRB",,IC50,> 100 µM
CC(C)[C@H](NC(=O)[C@H](Cc1c[nH]c2ccccc12)NC(=O)[C@H](Cc1c[nH]cn1)NC(=O)[C@H](CCCNC(=N)N)NC(=O)[C@H](CCCNC(=N)N)NC(=O)[C@H](Cc1c[nH]c2ccccc12)NC(=O)[C@H](Cc1c[nH]c2ccccc12)NC(=O)[C@H](Cc1c[nH]cn1)NC(=O)[C@H](Cc1c[nH]c2ccccc12)NC(=O)[C@H](CCCNC(=N)N)NC(=O)[C@@H](N)CCCCN)C(=O)N[C@H](C(=O)N[C@@H](Cc1c[nH]c2ccccc12)C(N)=O)C(C)C,RAW264.7,"cell growth or viability, MTT",24 h,IC50,111 µM
